Assay outcomes as filed in PubChem BioAssay.
In the library only some 3.5% were active in any assay of this set; here they are far more common.
ABCB1 inh: blocks JC-1 efflux by human ABCB1 transporter. P08183. CCRF-Adr cells, flow cytometry. inhibition, % at 6.6 µM. 190,000 compounds, 0.067% hits. AID 1326; in the data active = inhibition above about 40%;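 also: higher value means more JC-1 retained so stronger ABCB1 efflux block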
WT yeast gro inh: growth inhibition of WT yeast, mitochondrial fusion screen | mitochondrial fusion phenotypic screen, WT strain | inhibition, % at 10 µM | 190,000 compounds, 2.1% hits | AID 1362; in the data active = inhibition above about 58%; tested in S. cerevisiae
MEKK3 PB1 HTS: MEKK3-MEK5 PB1 interaction, increase or decrease; AID 1529; binding response (% of control), % at 10 µM; Q99759; bead-based flow cytometry, Alexa488-MEK5 binding to MEKK3; actives lie on both sides; 0 = blocked by unlabeled MEK5, 100 = vehicle; 290,000 compounds, 1.4% hits;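 active = binding response more than 3 SD above or below the average of its plate-row segment, actives on both sides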;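 also: Alexa488 bead fluorescence after subtracting the streptavidin-only scavenger bead signal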
MEKK2wt PB1 HTS: raises or lowers MEK5 binding to wildtype human MEKK2 PB1 domain. bead flow cytometry, Alexa488-MEK5 binding to MEKK2 WT; actives lie on both sides. binding response (% of control), % at 10 µM. 290,000 compounds, 1.1% hits. AID 1531; in the data active = binding response below about 67% or above about 130%
ABCG2 block: blocks JC-1 efflux by human ABCG2 transporter; IgMXP3 cells, flow cytometry; Q9UNQ0; 190,000 compounds, 0.1% hits; inhibition, % at 6.6 µM; AID 1325;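 active = inhibition above 80%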
Target sequence (Q9UNQ0 whole entry, looked up): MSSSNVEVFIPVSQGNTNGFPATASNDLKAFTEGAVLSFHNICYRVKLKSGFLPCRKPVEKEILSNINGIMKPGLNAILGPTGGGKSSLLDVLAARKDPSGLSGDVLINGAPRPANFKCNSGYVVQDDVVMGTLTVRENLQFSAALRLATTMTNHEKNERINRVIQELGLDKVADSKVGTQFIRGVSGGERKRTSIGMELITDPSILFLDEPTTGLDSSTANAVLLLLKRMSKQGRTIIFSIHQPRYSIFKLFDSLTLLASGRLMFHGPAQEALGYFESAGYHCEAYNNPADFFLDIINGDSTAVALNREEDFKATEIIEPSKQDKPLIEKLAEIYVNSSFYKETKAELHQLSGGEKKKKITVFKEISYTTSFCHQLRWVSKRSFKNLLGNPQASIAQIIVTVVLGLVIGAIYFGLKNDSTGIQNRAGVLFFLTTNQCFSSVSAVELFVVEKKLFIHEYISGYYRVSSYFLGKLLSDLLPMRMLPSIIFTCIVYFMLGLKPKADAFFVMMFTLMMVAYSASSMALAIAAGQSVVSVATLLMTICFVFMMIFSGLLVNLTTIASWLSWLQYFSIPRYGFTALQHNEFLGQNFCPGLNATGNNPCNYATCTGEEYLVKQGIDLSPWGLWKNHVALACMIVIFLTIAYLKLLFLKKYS
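System: two drug-resistant human cell lines, ABCG2 and ABCB1; controls: nicardipine high and DMSO low controls; times: 10 min exposure at 25 °C with rotation, no wash; detection: flow cytometry of retained JC-1 fluorescence; read-out basis: percent efflux inhibition, scaled nicardipine 100% to DMSO 0%; doses: one concentration, 6.6 µM final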
MEKK2mut PB1 HTS: signal of MEK5 binding to mutant human MEKK2 PB1 domain. 290,000 compounds, 0.35% hits. bead flow cytometry, Alexa488-MEK5 binding to MEKK2 mutant. AID 1530. percent response, % at 10 µM; in the data active = percent response above about 24%, passing the limit was not always enough
A number is an active result; i = inactive; nt = not tested or not shown; [ ] = remark or other dose.

SMILES	ABCB1 inh	WT yeast gro inh	MEKK3 PB1 HTS	MEKK2wt PB1 HTS	ABCG2 block	MEKK2mut PB1 HTS
Cc1nc(C(=O)N2CCCC(N3CCN(c4ccccc4C)CC3)C2)cs1 (configuration not stated)	nt	nt	i	i	nt	i
CN(CC(=O)O/N=C(\N)c1cccc([N+](=O)[O-])c1)S(=O)(=O)c1ccccc1	i	58	i	i	i	i
Cn1cccc1/C=N/n1c(-c2ccc(Cl)cc2Cl)n[nH]c1=S	i	71	i	i	i	i
OCCN1CCOCCN(CCO)CCOCC1	i	i	i	i	i	i
COc1cc(C)c(NC(=S)Nc2ccc(Cl)c(Cl)c2)cc1OC	i	80	i	i	i	i
O=C1CC(C(=O)NCc2ccccc2)C2(CCCC2)O1 (configuration not stated)	i	65	i	i	i	i
CC1CN(c2nc3ccccc3cc2-c2ccccc2)CC(C)O1 (configuration not stated)	i	78	i	i	i	i
Cc1ccc(CSc2nnc(-c3ccncc3)n2C)cc1	i	nt	i	i	i	i
CCOC(=O)N1CCN(C(=O)c2cccc(-n3c(=S)[nH]c4cc(Cl)ccc4c3=O)c2)CC1	i	i	i	i	i	i
COC(=O)c1c(NC(=O)C(=O)N2CCCC2)sc2c1CC(C)(C)OC2	nt	nt	i	i	nt	i
COC(=O)C(C)N(C#N)c1nc(NC(C)C)nc(SC)n1 (configuration not stated)	i	i	i	i	i	i
COc1ccc(NC(=O)NN(C(=O)c2ccccc2)C(C)(C)C)cc1	i	i	i	i	i	i
Nc1cccc(C2=Nc3cccc4cccc(c34)N2)c1	i	i	i	i	i	i
Cc1cc(NC(=O)/C=C/c2ccccc2Cl)n(-c2nc3ccccc3[nH]2)n1	i	i	150	i	i	i
CC(C)c1ccc(N(C(=O)c2snc(C(N)=O)c2N)C(C(=O)NC2CCCC2)c2ccncc2)cc1 (configuration not stated)	nt	nt	i	i	nt	i
O=S(=O)(Nc1cccc(S(=O)(=O)N2CCOCC2)c1)c1cccs1	nt	nt	i	i	nt	i
O=C(NN1C(=O)c2cc(Br)ccc2NC1c1ccccc1Cl)c1ccncc1 (configuration not stated)	i	i	i	i	i	i
COc1ccccc1-n1cnnc1SCC(=O)Nc1cc(C(C)(C)C)nn1-c1ccccc1	i	78	i	i	i	i
O=C1/C(=C/c2cccc3ccccc23)CCCc2ccccc21	i	63	i	i	i	i
COC(=O)CN1C(c2cccc(Cl)c2)=Nc2ccc(Cl)cc2C1c1ccccc1 (configuration not stated)	i	76	i	i	i	i
C=CCCCCCCCCc1nc(=S)[nH][nH]1	i	75	i	i	i	i
O=C(CCC1N=C2c3ccccc3N=C(SCc3cccc(Cl)c3)N2C1=O)NCc1ccco1 (configuration not stated)	i	59	i	i	i	i
Cc1ccc(OCC(=O)Nc2ccc(S(=O)(=O)Nc3ccccn3)cc2)c(C)c1	i	i	i	i	i	i
COC(=O)c1sccc1NC(=S)N1CCN(c2cccc(C)c2C)CC1	i	74	i	i	i	i
O=C(CSc1nc(C2CCCCC2)n(-c2ccccc2)n1)NCC(F)(F)F	i	i	145.0	i	i	i
SMILES	ABCB1 inh	WT yeast gro inh	MEKK3 PB1 HTS	MEKK2wt PB1 HTS	ABCG2 block	MEKK2mut PB1 HTS
COCc1nnc(NC(=O)c2cc(OC)c(OC)cc2[N+](=O)[O-])s1	i	i	i	i	i	i
c1ccc(CSc2ccc(-c3ccc4c(c3)OCO4)nn2)cc1	i	i	i	i	i	i
CCN(CC)CCOC(=O)c1ccc(NC(=O)C(C)NC(=O)C23CC4CC(CC(C4)C2)C3)cc1 (configuration not stated)	i	i	i	i	i	i
Cc1cc(NC(=O)C2CCCCC2)nc2c1c(=O)oc1ccccc12	i	81	nt	nt	i	nt
COc1ccc(NC(=O)c2ccc(-c3ccccc3C(F)(F)F)o2)cc1	i	67	i	i	i	i
COc1ccc(C(=O)Nc2ccccc2C(=O)N/N=C/c2cccc3ccccc23)cc1	i	68	i	i	i	i
CNc1cc(CSC)nc(SCc2ccc(Cl)cc2Cl)n1	i	85	i	i	i	i
O=C(Cn1ncc2c(=O)oc3ccccc3c21)N1CCc2ccccc2C1	i	i	i	i	i	i
Nc1ccc(Sc2cc(Cl)nc(N)n2)cc1	i	i	i	i	i	i
O=c1cc2c(nn1Cc1ccc(Cl)cc1)-c1ccccc1CC2	i	59	i	i	i	i
Cc1ccc(N=N/C(=C\O)C(=O)c2ccc(Cl)cc2)cc1	i	97	i	i	i	i
COc1ccc(-c2nn(-c3ccccc3)cc2/C=C/C(=O)OCC(=O)Nc2ccc(C#N)cc2)cc1	i	i	i	i	i	i
COc1cc(CNC(=O)c2ccccc2NC(=O)C2=C(C)OCCS2)cc(OC)c1OC	nt	nt	i	i	nt	i
CC(=O)NS(=O)(=O)c1ccc2c(c1)C(=O)c1cc(S(=O)(=O)NC(C)=O)ccc1-2	nt	nt	i	-8.0	nt	i
COc1ccc(/C=N/NC(=O)c2ccoc2C)cc1COc1c(C)cccc1C	i	88	i	i	i	i
C/C(Cl)=C/Cn1c(=O)c2c(nc(Br)n2Cc2ccccc2)n(C)c1=O	i	i	i	i	i	i
c1ccc(-c2nc(N3CCN(c4ccccc4)CC3)nc(-n3ccnc3)n2)cc1	i	67.7	i	i	i	i
COC(=O)c1cc(C#N)c(Oc2ccccc2OC)nc1C	i	i	i	i	i	i
O=C(O)c1cc(-c2ccc(Cl)cc2)n(-c2ccc(F)cc2)n1	nt	nt	i	i	nt	i
CC1CCCC(C)N1C(=O)c1ccc2c(c1)S(=O)(=O)c1ccccc1C2=O (configuration not stated)	nt	nt	0.0[inhibitor]	-12[inhibitor]	nt	i
CC(=O)Oc1ccc(N(C(C)=O)S(=O)(=O)c2cccs2)cc1	i	66	i	i	i	i
O=C(c1ccc2c(c1)OCO2)N(Cc1cccs1)C1(C(=O)NC2CCCCC2)CCCCC1	i	62	i	i	i	i
Cc1ccc(NC(=S)Nc2ccc(OC(F)F)c(Cl)c2)cc1F	i	85	i	i	i	i
O=C(CN1CCN(c2ccccc2)CC1)Nc1cccc([N+](=O)[O-])c1	i	i	i	i	i	i
CCN(CC)S(=O)(=O)c1ccc(Cl)c(NC(=O)c2cc(Cl)cc(Cl)c2)c1	i	i	i	i	i	i
Cc1cc(N2C(=O)C=CC2=O)c([N+](=O)[O-])cc1C	i	62	i	i	i	i
CN=C(Nc1cc(Cl)ccc1Cl)SC1CC(=O)N(c2ccc(C(=O)OC)cc2)C1=O (configuration not stated)	i	69	i	i	i	i
